CSC inhib – blocks cancer stem cells; cancer stem cell-like cells viability, luminescence; actives 1.1% (n = 300,000); inhibition, % at 7.5 µM; in the data active means inhibition above about 75%; tested in HMLE shEcad cells
ANO1 activ – activators or potentiators of mouse TMEM16A chloride channel | B-score at 10 µM | Q8BHY3 | HEK293 TMEM16A/YFP-H148Q/I152L, iodide quench fluorescence; hits give low values | actives 0.3% (n = 340,000);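 active means fluorescence-ratio B-score plate-corrected deviation score at least 3 library SD below zero, with starting fluorescence score within 5 deviations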;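 further: channel opened by trigger with iodide after compound preincubation; score built on the fluorescence ratio of max minus min over baseline; more negative score means more quench and so TMEM16A activation or potentiation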
TMEM16A inh – inhibitors of mouse TMEM16A calcium-activated chloride channel. Q8BHY3. HEK293 TMEM16A/YFP iodide influx fluorescence, ionomycin. actives 1.2% (n = 310,000). normalized B-score (activity score, 25-100; higher = stronger inhibition) at 10 µM;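 active means ratio plate-corrected score three or more library SD toward inhibition, starting fluorescence score within five deviations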;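 further: score derived from kinetic fluorescence span divided by baseline fluorescence per well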
Beta apoptosis – beta cell apoptosis inhibition; AID 435005; protection from apoptosis, % (no concentration beside the values); INS-1E cytokine-induced death, ATP luminescence, 48 h; percent of positive-control rescue, neutral wells zero; actives 0.8% (n = 300,000);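 active means Every replicate reaches about 75%, or at least half do and their mean reaches it too, limit read from the data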;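 further: higher means more ATP so stronger rescue from cytokine killing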
MC4R antag cAMP – human MC4R antagonism in cAMP assay. P32245. MC4R-expressing cells, MTII-stimulated cAMP, LANCE TR-FRET. inhibition, % at 6.5 µM. actives 0.48% (n = 360,000). AID 540295;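 active means inhibition above its plate's cutoff, the mean of tested wells on that plate plus 3 SD, cut at about 29% in these data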
Target sequence (P32245 whole entry, looked up): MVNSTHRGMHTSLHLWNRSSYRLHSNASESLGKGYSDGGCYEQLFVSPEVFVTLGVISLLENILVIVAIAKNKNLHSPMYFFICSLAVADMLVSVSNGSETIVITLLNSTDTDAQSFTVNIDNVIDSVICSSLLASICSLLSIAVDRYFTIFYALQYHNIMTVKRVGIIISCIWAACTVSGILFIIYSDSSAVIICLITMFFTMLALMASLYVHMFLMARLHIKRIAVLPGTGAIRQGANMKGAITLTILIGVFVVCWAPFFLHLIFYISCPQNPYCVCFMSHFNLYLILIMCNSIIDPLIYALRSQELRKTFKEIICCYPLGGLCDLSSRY
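System – human MC4R-expressing U2OS cells · Also added – Melanotan II · Dosing – one concentration, 6.5 µM nominal · Timing – 30-min compound, 1-h challenge, 1-h detection, room temperature · Measured by – Eu-cAMP/anti-cAMP TR-FRET, emission 671 nm · Replicates – singlicate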
MC4R ag barr – agonists of human melanocortin 4 receptor (MC4R) beta-arrestin. P32245. U2OS MC4R beta-arrestin complementation, luminescence; percent of melanotan II response, DMSO zero. activation, % at 8.9 µM. actives 0.98% (n = 360,000);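 active means activation above a per-plate cutoff, the mean activation of sample wells on that plate plus 3 SD, cut at about 8% in these data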
Each line names hits and unclear results; the compound was inactive in the other large screens. Sampled rows, rich in hits. Any-hit rate of the full collection: about 3.8%.

CC(C)(C)c1cc[n+](C2=C([O-])c3ccccc3C(=O)/C2=N\S(=O)(=O)c2ccccc2)cc1	Beta apoptosis 82
CCOC(=O)c1cc2c(C)n(-c3ccc(C)cc3)c(C)c2ccc1=O	TMEM16A inh 100
COc1cccc(NC(=S)NC2CC(C)CC(C)(C)C2)c1 (stereo unspecified)	none (no result: CSC inhib, ANO1 activ, TMEM16A inh, Beta apoptosis)
O=C(Nc1cccc(NC(=O)c2ccccc2Cl)c1)c1ccc([N+](=O)[O-])o1	Beta apoptosis 96
Cc1ccccc1S(=O)(=O)NC(=O)C1(C)CCN1C(=O)Cc1cc(F)ccc1F (stereo unspecified)	none (no result: CSC inhib, ANO1 activ, TMEM16A inh, Beta apoptosis)
CCOc1ccc(OCCSc2nc3ccccc3[nH]2)cc1	none
CCCCNC(=S)NC(=O)c1ccc([N+](=O)[O-])cc1	none
O=S(=O)(c1ccc(Cl)cc1)N1CCN(c2ncnc3sccc23)CC1	Beta apoptosis 83 (no result: TMEM16A inh)
CCOC(=O)c1sc(NC(=O)CSc2n[nH]c(-c3ccccc3)n2)c(C#N)c1C	TMEM16A inh 100 (no result: Beta apoptosis)
COc1ccc(Cl)cc1C(=O)NNC(=O)c1nn(C)c(=O)c2ccccc12	none (no result: TMEM16A inh)
Oc1ccc(N=Nc2ccc3c(c2)OCO3)c2ccccc12	CSC inhib 140, Beta apoptosis 99 (no result: ANO1 activ, MC4R antag cAMP, MC4R ag barr)
CCOC(=O)CSC1=C(C#N)C(=O)NC(c2ccc(OC)c(OC)c2)S1 (stereo unspecified)	TMEM16A inh 25 (no result: CSC inhib)
CC(C)(C)c1ccc(C(=O)Nc2nnc(Cc3c[nH]c4ccccc34)s2)cc1	CSC inhib 96, MC4R ag barr 8.3
NS(=O)(=O)c1ccc(NC(=S)NC(=O)c2cccs2)cc1	none
Cc1ccc(NC(=O)c2cc(-c3ccc4c(c3)OCO4)on2)cc1C	none
CCOc1c(Cl)cnn(-c2ccc(C)cc2)c1=O	none
O=C(CSc1nnc(COc2ccccc2Cl)o1)Nc1ccccc1	none (no result: TMEM16A inh)
COc1cccc(/C=N/Nc2nc3ccccc3n3cnnc23)c1O	Beta apoptosis 119
COCCN(C(=O)CSc1nnc(-c2cccs2)n1N)c1c(N)n(Cc2ccccc2)c(=O)[nH]c1=O	none (no result: Beta apoptosis)
CCOC(=O)N1CCN(Cc2cc(=O)oc3cc4c(cc23)CCC4)CC1	ANO1 activ -14
CC1=C(C(=O)N(C)C)CC(CC(=O)NCCc2ccccn2)C(=O)N1Cc1ccc(F)cc1 (stereo unspecified)	none (no result: CSC inhib, ANO1 activ, TMEM16A inh, Beta apoptosis)
Cc1ccc(N2C(=O)[C@@H]3C(c4cccnc4)=NO[C@@H]3C2=O)c(C)c1	TMEM16A inh 25
COc1cc(/C=C/c2ccc3cccc(O)c3n2)ccc1O	CSC inhib 75
Cc1ccc(N(CC(=O)NCC2CCCO2)C(=O)CCC(=O)Nc2nccs2)cc1 (stereo unspecified)	none
Cc1ccc(CN2CC(C(=O)N3CCN(c4ccccc4Cl)CC3)CC2=O)cc1 (stereo unspecified)	none (no result: CSC inhib, TMEM16A inh)
Cn1c(=O)c2sccc2n2c(CCCC(=O)NCc3ccco3)nnc12	none
COc1ccccc1N(CC(=O)N/N=C/c1c(O)ccc2ccccc12)S(C)(=O)=O	Beta apoptosis 87
COc1ccc(OC)c(-c2nnc3n2N=C(c2ccc(OC(F)F)c(OCC4CC4)c2)CS3)c1	CSC inhib 76 (no result: TMEM16A inh)
O=C(N/N=C/c1ccc(Br)s1)c1ccco1	none
Cc1ccc(N/N=C(\C#N)C(N)=S)cc1C	TMEM16A inh 100
CCCC1(CCC)NC(=O)N(CC(=O)N2CCc3ccccc32)C1=O	none (no result: TMEM16A inh)
C=CCNC1=C(Cl)C(=O)c2ccccc2C1=O	Beta apoptosis 97.4
COc1ccc(S(=O)(=O)N2CCCCCC2)cc1C(=O)Nc1ccc(C(=O)N(C)C)cc1	none (no result: CSC inhib, TMEM16A inh, Beta apoptosis)
O=C(COC(=O)CCC(=O)c1cccs1)NC1CCCCC1	none (no result: CSC inhib, TMEM16A inh, Beta apoptosis)
Cc1cc(/C=N/n2c(COc3ccccc3C)nc3ccccc3c2=O)c(O)c([N+](=O)[O-])c1	TMEM16A inh 100, Beta apoptosis 79
CC(=O)n1cc(N(C(=O)CCl)c2ccccc2)c2ccccc21	MC4R ag barr 17
O=C(CNC(=O)c1ccc(Br)o1)Nc1ccc(F)c(S(=O)(=O)N2CCOCC2)c1	none (no result: CSC inhib, TMEM16A inh, Beta apoptosis)
COc1cccc(N=CNc2cccc(OC)c2)c1	none (no result: CSC inhib, TMEM16A inh, Beta apoptosis)
CCCCCCC(C)n1cc(C(C)=O)c(=O)[nH]c1=O (stereo unspecified)	TMEM16A inh 100
COc1cc(OC)cc(-c2sc3ccc(OC)cc3c2C#CCO)c1	CSC inhib 101.5 (no result: TMEM16A inh)
COc1ccc(C(C)=O)cc1COC(=O)c1cccnc1Cl	none (no result: Beta apoptosis)
O=[N+]([O-])c1ccc(C=CC=Cc2ccccc2)cc1	none (no result: CSC inhib, ANO1 activ, TMEM16A inh, Beta apoptosis)
N#CCC(=O)Nc1ccc(C(=O)OCC(=O)N2CCN(C(=O)c3ccco3)CC2)cc1	none (no result: TMEM16A inh)
O=C(COC(=O)c1cc(C(F)(F)F)cc(C(F)(F)F)c1)NCc1ccc(Cl)cc1	MC4R ag barr 8.7
O=C(Nc1ccc(F)c(Cl)c1)[C@@H]1O[C@H](CO)[C@H](O)[C@H](O)[C@H]1O	none (no result: CSC inhib, ANO1 activ, TMEM16A inh, Beta apoptosis)
CCN(CC(=O)Nc1c(F)cccc1F)C(=O)/C=C/c1ccc(S(=O)(=O)N2CCCCCC2)cc1	TMEM16A inh 25
COc1ccc(C2/C=C\CN(C(=O)c3ccc(C)cc3)[C@H](Cc3ccccc3)C(=O)N2Cc2ccc(F)cc2)cc1 (stereo partly specified)	Beta apoptosis 78
CCOc1ccc(OCC(=O)N(CCC2=CCCCC2)c2c(N)n(Cc3ccccc3)c(=O)[nH]c2=O)cc1	CSC inhib 76 (no result: Beta apoptosis)
Cc1ccc(C(=O)O)cc1-c1ccc(/C=C2\SC(=O)N(CC(=O)Nc3ccccc3)C2=O)o1	MC4R antag cAMP 31.5
O=C(NC(NNc1ccc([N+](=O)[O-])cc1)(C(F)(F)F)C(F)(F)F)c1ccc(F)cc1	TMEM16A inh 100
COc1cc(OC)cc(-c2c(-c3cccs3)c3cc(-c4ccc(N(C)C)nc4)ccc3n2C)c1	CSC inhib 86 (no result: TMEM16A inh)
Cc1cc(Nc2ccccc2C(=O)O)n2ncnc2n1	none (no result: CSC inhib, ANO1 activ, TMEM16A inh, Beta apoptosis)
Cc1ccn(-c2ccc(NC(=O)c3cccs3)cc2)n1	none
CC(=O)NC(c1cccs1)c1cc(F)c2cccnc2c1O (stereo unspecified)	Beta apoptosis 91 (no result: TMEM16A inh)
O=C(CCl)c1ccc2c(c1)CCN2C(=O)C1CC1	none (no result: ANO1 activ, MC4R antag cAMP, MC4R ag barr)
C=CCCCN(Cc1ccccc1)S(=O)(=O)c1ccccc1Br	ANO1 activ -6.15, TMEM16A inh 25
Cc1ccc2ccc3ccc(C)nc3c2n1	Beta apoptosis 78
CCn1nnc2cc(C(=O)Nc3cc(OC)cc(OC)c3)ccc21	none (no result: CSC inhib)
CSc1ccccc1NC(=O)c1cccc(S(=O)(=O)N2CCN(C)CC2)c1	none
O=C(CSc1nc2ccccc2o1)Nc1nc2ccccc2s1	none
Cc1cccc(NC(=O)Nc2cccc(C#N)c2)n1	MC4R ag barr 8.2
